Data as given in ChEMBL document CHEMBL3627671, “Novel derivatives of nitro-substituted salicylic acids: Synthesis, antimicrobial activity and cytotoxicity” (Bioorg Med Chem, 2015).

What was measured:
Pseudomonas aeruginosa [1] = assay: Antibacterial activity against Pseudomonas aeruginosa CCM 1961 after 24 hrs by microdilution broth method; format: functional; details: CCM 1961, 24 h
In short: (§1)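 Mueller-Hinton broth microdilution (modified M07-A07), pH 7.4 (±0.2). Compounds dissolved in DMSO, tested at final 500 to 0.49 µmol/L. Inoculum in sterile water matched to 0.5 McFarland. Incubated in the dark, humid atmosphere, 35 °C, read at 24 and 48 h visually and at 540 nm. MIC taken as ≥95% growth reduction (IC95) versus control.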

[2] = system: Trichophyton mentagrophytes; assay: Antifungal activity against Trichophyton mentagrophytes 445 after 48 hrs by microdilution broth method; format: functional; details: Trichophyton mentagrophytes, 445, 48 h
[3] = system: Mycobacterium tuberculosis; assay: Antimycobacterial activity against Mycobacterium tuberculosis H37Rv 331/88 after 14 days; format: functional; details: H37Rv 331/88, 336 h
[4] = system: Trichophyton mentagrophytes; assay: Antifungal activity against Trichophyton mentagrophytes 445 after 24 hrs by microdilution broth method; format: functional; details: Trichophyton mentagrophytes, 445, 24 h
Aspergillus fumigatus [5] = assay: Antifungal activity against Aspergillus fumigatus 231 after 48 hrs by microdilution broth method; format: functional; details: Aspergillus fumigatus, 231, 48 h
In short: (§2)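 CLSI M27-A3 broth microdilution in RPMI 1640 with glutamine, buffered to pH 7.0 with MOPS; DMSO diluent. Yeast inoculum 5 × 10^3 ± 0.2 CFU/mL. Moulds grown on Sabouraud agar 3–10 days before spore harvest, final inoculum 0.5-5 × 10^4 CFU/mL, checked in a Bürker chamber. Incubated dark, humid, 35 °C, read at 24 and 48 h visually and at 540 nm. MIC taken as ≥80% (yeasts) or ≥50% (filamentous) growth reduction versus control.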

[6] = Selectivity index, ratio of CI50 for human HepG2 cells to MIC100 for Mycobacterium tuberculosis H37Rv 331/88
Nakaseomyces glabratus [7] = assay: Antifungal activity against Candida glabrata 20/I after 48 hrs by microdilution broth method; format: functional; in short: as §2
Escherichia coli [8] = assay: Antibacterial activity against Escherichia coli CCM4517 after 24 hrs by microdilution broth method; format: functional; details: CCM4517, 24 h; in short: as §1
Staphylococcus aureus [9] = assay: Antibacterial activity against Staphylococcus aureus CCM 4516/08 after 24 hrs by microdilution broth method; format: functional; details: CCM 4516/08, 24 h
HepG2 = assay: Cytotoxicity against human HepG2 cells after 24 hrs […]; format: cell-based; details: HepG2, 24 h
Candida albicans [10] = assay: Antifungal activity against Candida albicans ATCC 44859 after 48 hrs by microdilution broth method; format: functional; details: ATCC 44859, 48 h; in short: as §2
Candida tropicalis [11] = assay: Antifungal activity against Candida tropicalis 156 after 24 hrs by microdilution broth method; format: functional; details: Candida tropicalis, 156, 24 h; in short: as §2
Candida albicans [12] = assay: Antifungal activity against Candida albicans ATCC 44859 after 24 hrs by microdilution broth method; format: functional; details: ATCC 44859, 24 h; in short: as §2
[13] = system: Staphylococcus epidermidis; assay: Antibacterial activity against Staphylococcus epidermidis H 6966/08 after 48 hrs by microdilution broth method; format: functional; details: H 6966/08, 48 h; in short: as §1
Pichia kudriavzevii [14] = assay: Antifungal activity against Candida krusei E28 after 24 hrs by microdilution broth method; format: functional; details: E28, 24 h; in short: as §2
Staphylococcus aureus [15] = assay: Antibacterial activity against methicillin-resistant Staphylococcus aureus H 5996/08 after 24 hrs by microdilution broth method; format: functional; details: H 5996/08, 24 h
Lichtheimia corymbifera [16] = assay: Antifungal activity against Absidia corymbifera 272 after 24 hrs by microdilution broth method; format: functional; details: Lichtheimia corymbifera, 272, 24 h; in short: as §2
Enterococcus sp. [17] = assay: Antibacterial activity against Enterococcus sp. J 14365/08 after 48 hrs by microdilution broth method; format: functional; details: J 14365/08, 48 h; in short: as §1
Klebsiella pneumoniae [18] = assay: Antibacterial activity against ESBL-positive Klebsiella pneumoniae J 14368/08 after 48 hrs by microdilution broth method; format: functional; details: J 14368/08, 48 h; in short: as §1
[19] = system: Mycobacterium tuberculosis; assay: Antimycobacterial activity against Mycobacterium tuberculosis H37Rv 331/88 after 21 days; format: functional; details: H37Rv 331/88, 504 h
Lichtheimia corymbifera [20] = assay: Antifungal activity against Absidia corymbifera 272 after 48 hrs by microdilution broth method; format: functional; details: Lichtheimia corymbifera, 272, 48 h; in short: as §2
Mycobacterium avium [21] = assay: Antimycobacterial activity against Mycobacterium avium 330/80 after 21 days; format: functional; details: 330/80, 504 h
Escherichia coli [22] = assay: Antibacterial activity against Escherichia coli CCM4517 after 48 hrs by microdilution broth method; format: functional; details: CCM4517, 48 h; in short: as §1
Enterococcus sp. [23] = assay: Antibacterial activity against Enterococcus sp. J 14365/08 after 24 hrs by microdilution broth method; format: functional; details: J 14365/08, 24 h; in short: as §1
Klebsiella pneumoniae [24] = assay: Antibacterial activity against Klebsiella pneumoniae D 11750/08 after 48 hrs by microdilution broth method; format: functional; details: D 11750/08, 48 h; in short: as §1
[25] = system: Staphylococcus epidermidis; assay: Antibacterial activity against Staphylococcus epidermidis H 6966/08 after 24 hrs by microdilution broth method; format: functional; details: H 6966/08, 24 h; in short: as §1
Staphylococcus aureus [26] = assay: Antibacterial activity against methicillin-resistant Staphylococcus aureus H 5996/08 after 48 hrs by microdilution broth method; format: functional; details: H 5996/08, 48 h
Mycobacterium kansasii [27] = assay: Antimycobacterial activity against Mycobacterium kansasii 6509/96 after 7 days; format: functional; details: 6509/96, 168 h
In short: (§3)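 Šula's semisynthetic medium micromethod at 37 °C, read after 7, 14 and 21 days. The 1.0 McFarland suspension was diluted 10^-4. MIC determined. 6509/96 is a clinical isolate.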

Mycobacterium kansasii [28] = assay: Antimycobacterial activity against Mycobacterium kansasii 235/80 after 21 days; format: functional; details: 235/80, 504 h; in short: as §3
Pichia kudriavzevii [29] = assay: Antifungal activity against Candida krusei E28 after 48 hrs by microdilution broth method; format: functional; details: E28, 48 h; in short: as §2
Aspergillus fumigatus [30] = assay: Antifungal activity against Aspergillus fumigatus 231 after 24 hrs by microdilution broth method; format: functional; details: Aspergillus fumigatus, 231, 24 h; in short: as §2
Mycobacterium kansasii [31] = assay: Antimycobacterial activity against Mycobacterium kansasii 6509/96 after 14 days; format: functional; details: 6509/96, 336 h; in short: as §3
Trichosporon asahii [32] = assay: Antifungal activity against Trichosporon asahii 1188 after 24 hrs by microdilution broth method; format: functional; details: Trichosporon asahii, 1188, 24 h; in short: as §2
Pseudomonas aeruginosa [33] = assay: Antibacterial activity against Pseudomonas aeruginosa CCM 1961 after 48 hrs by microdilution broth method; format: functional; details: CCM 1961, 48 h; in short: as §1
Mycobacterium avium [34] = assay: Antimycobacterial activity against Mycobacterium avium 330/80 after 14 days; format: functional; details: 330/80, 336 h
Klebsiella pneumoniae [35] = assay: Antibacterial activity against Klebsiella pneumoniae D 11750/08 after 24 hrs by microdilution broth method; format: functional; details: D 11750/08, 24 h; in short: as §1
Staphylococcus aureus [36] = assay: Antibacterial activity against Staphylococcus aureus CCM 4516/08 after 48 hrs by microdilution broth method; format: functional; details: CCM 4516/08, 48 h
Nakaseomyces glabratus [37] = assay: Antifungal activity against Candida glabrata 20/I after 24 hrs by microdilution broth method; format: functional; in short: as §2
Trichosporon asahii [38] = assay: Antifungal activity against Trichosporon asahii 1188 after 48 hrs by microdilution broth method; format: functional; details: Trichosporon asahii, 1188, 48 h; in short: as §2
Mycobacterium kansasii [39] = assay: Antimycobacterial activity against Mycobacterium kansasii 235/80 after 14 days; format: functional; details: 235/80, 336 h; in short: as §3
Mycobacterium kansasii [40] = assay: Antimycobacterial activity against Mycobacterium kansasii 235/80 after 7 days; format: functional; details: 235/80, 168 h; in short: as §3
Mycobacterium kansasii [41] = assay: Antimycobacterial activity against Mycobacterium kansasii 6509/96 after 21 days; format: functional; details: 6509/96, 504 h; in short: as §3
Klebsiella pneumoniae [42] = assay: Antibacterial activity against ESBL-positive Klebsiella pneumoniae J 14368/08 after 24 hrs by microdilution broth method; format: functional; details: J 14368/08, 24 h; in short: as §1
Candida tropicalis [43] = assay: Antifungal activity against Candida tropicalis 156 after 48 hrs by microdilution broth method; format: functional; details: Candida tropicalis, 156, 48 h; in short: as §2

O=C(Nc1cccc(C(F)(F)F)c1)c1ccc([N+](=O)[O-])cc1O
500 µM: MIC (Escherichia coli [8]) | MIC (Lichtheimia corymbifera [16]) | MIC (Enterococcus sp. [17]) | MIC (Escherichia coli [22]) | MIC (Klebsiella pneumoniae [24]) | MIC (Aspergillus fumigatus [30]) | MIC (Klebsiella pneumoniae [35])
62.5 µM: MIC (Mycobacterium avium [21]) | MIC (Trichosporon asahii [32]) | MIC (Mycobacterium avium [34])
250 µM: MIC (Pichia kudriavzevii [14]) | MIC (Enterococcus sp. [23]) | MIC (Trichosporon asahii [38])
3.9 µM: MIC (Staphylococcus aureus [9]) | MIC (Staphylococcus aureus [36])
2.8 µM: IC50 (HepG2)
> 500 µM: MIC (Pseudomonas aeruginosa [1]) | MIC [2] | MIC [4] | MIC (Aspergillus fumigatus [5]) | MIC (Nakaseomyces glabratus [7]) | MIC (Candida albicans [10]) | MIC (Candida tropicalis [11]) | MIC (Candida albicans [12]) | MIC (Klebsiella pneumoniae [18]) | MIC (Lichtheimia corymbifera [20]) | MIC (Pichia kudriavzevii [29]) | MIC (Pseudomonas aeruginosa [33]) | MIC (Nakaseomyces glabratus [37]) | MIC (Klebsiella pneumoniae [42]) | MIC (Candida tropicalis [43])
16 µM: MIC (Mycobacterium kansasii [28]) | MIC (Mycobacterium kansasii [31]) | MIC (Mycobacterium kansasii [39]) | MIC (Mycobacterium kansasii [41])
7.81 µM: MIC [13]
8 µM: MIC [3] | MIC [19] | MIC (Mycobacterium kansasii [27]) | MIC (Mycobacterium kansasii [40])
1.95 µM: MIC (Staphylococcus aureus [15]) | MIC [25] | MIC (Staphylococcus aureus [26])
0.35: Selectivity Index [6]

O=C(Nc1ccc(C(F)(F)F)cc1)c1cccc([N+](=O)[O-])c1O
250 µM: MIC (Mycobacterium avium [21]) | MIC (Mycobacterium avium [34])
62.5 µM: MIC (Mycobacterium kansasii [27]) | MIC (Mycobacterium kansasii [31]) | MIC (Mycobacterium kansasii [40])
8 µM: IC50 (HepG2)
0.25: Selectivity Index [6]
32 µM: MIC [3] | MIC [19]
125 µM: MIC (Mycobacterium kansasii [28]) | MIC (Mycobacterium kansasii [39]) | MIC (Mycobacterium kansasii [41])
